RGS4 act – potentiators or activators of RGS4. AID 463111. HEK293 M3R/inducible RGS4, carbachol calcium flux Fluo4; stronger effect = lower value. B-score at 10 µM. actives 0.92% (n = 310,000);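 active = B-score of the integrated calcium signal more than 4 SD below the library mean, with starting fluorescence not abnormally high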;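 also: negative B-score means reduced calcium response which marks RGS4 activation or potentiation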
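Reagent: ECmax carbachol challenge; Test system: M3R-expressing HEK293 line, RGS4 induced by doxycycline; Schedule: overnight RGS4 induction, 30 min dye load 37 °C, 20 min compound RT; Detection: calcium dye Fluo4 fluorescence; Read-out: Agonist-evoked peak-minus-minimum fluorescence over baseline, integrated ratio, B score.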
MrgX1 allo act – allosterically activates human MrgX1 receptor signaling. MrgX1-HEK293, Fluo-4 calcium flux, FDSS; stronger effect = higher value. B-score at 10 µM. actives 0.63% (n = 310,000);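 active = plate-corrected calcium response at least 3 library SD above typical, normal starting fluorescence, not activating the receptor alone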;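 also: compound read alongside a low EC10 to EC30 dose of BAM8-22 agonist; peak minus trough fluorescence over baseline measured at the second addition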
Target sequence (Q96LB2 whole entry, looked up): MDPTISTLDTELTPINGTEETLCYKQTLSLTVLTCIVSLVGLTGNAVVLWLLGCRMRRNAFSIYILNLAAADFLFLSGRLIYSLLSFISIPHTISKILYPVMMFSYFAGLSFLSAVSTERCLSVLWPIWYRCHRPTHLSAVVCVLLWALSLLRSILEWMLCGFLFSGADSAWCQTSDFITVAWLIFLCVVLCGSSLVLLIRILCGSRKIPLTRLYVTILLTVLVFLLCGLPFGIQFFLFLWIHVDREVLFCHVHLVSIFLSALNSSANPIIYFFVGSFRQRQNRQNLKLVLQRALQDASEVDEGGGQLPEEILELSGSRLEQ
MrgX1 agonist – human MrgX1 receptor agonism, primary screen. actives 0.44% (n = 310,000). MrgX1-HEK293 cells, Fluo-4 calcium fluorescence, agonist mode; stronger effect = higher value. Q96LB2. B-score at 10 µM;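 active = calcium response B-score plate-corrected fluorescence ratio at least 3 library SD, with starting fluorescence B-score inside 5 SD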
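System: HEK293 cells stably expressing human MrgX1 receptor; Dosing: test compound in the initial addition of three; Schedule: overnight plating, then 30 min 37 °C plus 30 min room-temperature dye loading; Detection: kinetic calcium dye fluorescence, Fluo-4 NW; Controls: per-plate positive and negative controls for Z′ factor.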
MrgX1 antag – antagonists of human MrgX1 receptor; Q96LB2; MRGX1-HEK293 calcium flux, Fluo-4, BAM8-22 antagonism; stronger effect = lower value; B-score at 10 µM; actives 1.3% (n = 310,000);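 active = calcium-response B-score plate-corrected more than 3 library SD below zero, starting fluorescence within 5 deviations, no agonist response on first addition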;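 also: peak minus trough fluorescence over baseline after final BAM8-22 challenge near maximal dose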
RGS4 inh – inhibitors of human RGS4; actives 0.45% (n = 310,000); HEK293 M3R/RGS4 inducible, Fluo-4 calcium flux; stronger effect = higher value; triggered by carbachol at its EC20; P49798; AID 463165; B-score at 10 µM;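 active = B-score, a plate-corrected calcium signal, over three deviations above library mean, with baseline fluorescence within five deviations of library mean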;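 also: RGS4 expression induced by doxycycline in cells with stable M3 receptor; B-score is computed from the integrated fluorescence ratio over baseline after carbachol; higher B-score means a larger calcium signal and so more RGS4 inhibition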
Target sequence (P49798 whole entry, looked up): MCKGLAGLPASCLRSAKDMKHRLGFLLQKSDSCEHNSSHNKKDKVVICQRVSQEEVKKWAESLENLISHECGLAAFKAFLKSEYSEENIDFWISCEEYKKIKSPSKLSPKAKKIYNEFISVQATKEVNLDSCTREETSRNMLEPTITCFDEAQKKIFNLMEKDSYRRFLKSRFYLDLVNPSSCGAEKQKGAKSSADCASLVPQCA
Large screens that a line does not name were inactive. Rows were chosen to be rich in hits. Some 3.5% of all compounds tested hit in one or more screens of this group.

COc1ccc(CCNc2oc(COc3ccccc3Cl)nc2C#N)cc1OC	RGS4 act -7.26
O=C(N/N=C/c1cn(-c2ccccc2)nc1-c1cccnc1)c1ccc(F)cc1	none
CC1(C)CC(=O)C(CC(=O)Nc2cc(C(F)(F)F)ccc2Cl)C(=O)C1	none
Cc1cc(NC2CCCC2)n2ncc(-c3ccccc3)c2n1	none
COc1ccc(N2CCN(C(=O)c3cc(-c4cc(OC)ccc4OC)nc4ccccc34)CC2)cc1	RGS4 act -7
CC(NC(=O)c1sc2cc([N+](=O)[O-])ccc2c1Cl)C(C)(C)C (stereo not given)	MrgX1 allo act 6.9
N#C/C(=C/c1ccc(N2CCCCC2)o1)c1cccc(F)c1	MrgX1 antag -6.37
CSCC[C@H](NC(=O)c1ccc2ccccc2c1)C(=O)N1CCC2(CC1)NCCc1[nH]cnc12	RGS4 act -7.6
O=C(/C=C/c1ccc(Br)o1)NCc1ccccc1	none
Cc1nc2ccccc2c(=O)n1/N=C/c1ccccc1OC(F)F	none
COc1cc(/C=C2\SC(c3ccc(C)cc3)=NC2=O)ccc1O	MrgX1 antag -5.8
COc1cccc(/C=N/Nc2ncnc3scc(-c4ccccc4)c23)c1O	RGS4 act -10.4
CCCn1c(SCC(=O)Nc2nnc(CC)s2)nnc1-c1ccncc1	none
O=C(N/N=C/c1ccc(F)cc1)c1cccc(NC(=O)c2ccc(F)cc2)c1	RGS4 act -7.33
CC(C)c1ccccc1OCCCCN1CCCCC1	none
CCSC1(SCC)N=C(N)C2(C#N)C(c3ccc(F)cc3)C12C#N (stereo not given)	MrgX1 agonist 29
CC(C)C(C(=O)O)N1C(=O)/C(=C/C=C/c2ccco2)SC1=S (stereo not given)	MrgX1 antag -5.3
Cc1ccc2nc(-c3ccccc3)cc(C(=O)N3CCN(c4ccccc4O)CC3)c2c1	RGS4 act -8.58
Cc1nc(NCCc2ccc(F)cc2)c(C#N)c(C)c1[N+](=O)[O-]	MrgX1 agonist 38
Nc1nc(Cl)cc(N2CCCC2)n1	none
CCOc1ccc(NCc2nnc(SCC(=O)Nc3cc(C)on3)n2-c2ccccc2OC)cc1	none
O=C(c1ccncc1)N1CCN(S(=O)(=O)c2cccc(Cl)c2)CC1	none
COc1ccc(S(=O)(=O)N2CCCC2CNC(=O)C(=O)NC2CCCCCC2)cc1 (stereo not given)	none
O=C(/C=C/c1cccs1)N1CCC2(CC1)Oc1ccc(Cl)cc1C(=O)C21CC(c2ccc(Cl)cc2)=NO1 (stereo not given)	none
C=CC#CC1(O)CC(C)N(C)CC1C (stereo not given)	none
COc1ccc(S(=O)(=O)O/N=C2\CCCc3ccccc32)cc1	MrgX1 antag -4.7
CCCCN(CC)CCCNC(=O)c1cc2c(=O)n(C)c3ccccc3c2n1C	MrgX1 antag -5.5
CC(=O)Nc1ccc(S(=O)(=O)N2CCC(C(=O)NCCC(=O)NCc3ccccc3)CC2)cc1	none
COc1ccc(CCNC(=O)C(=O)NCC2CCCN2S(=O)(=O)c2ccc(OC)cc2)cc1 (stereo not given)	RGS4 act -7.09
CC(=O)Nc1ccc(-n2c(=O)c3ccccc3c3ccccc3c2=O)cc1	none
COc1ccccc1OCCCCN1CCN(C(c2ccccc2)c2ccccc2)CC1	RGS4 act -8.1
COc1cc2[nH]c(=O)c(C(=O)NCc3ccc(F)cc3)c(O)c2cc1OC	none
CCOC(=O)Cc1csc(NC(=O)c2cccc(Cl)c2)n1	none
COc1ccccc1-n1cnnc1SCC(=O)c1cc(C)n(Cc2cccs2)c1C	none
C=CCNC(=O)Cn1c(=O)c2c(ncn2CCC(C)C)n(Cc2ccccc2)c1=O	none
O=C(Nc1ccc(Cl)cc1)c1ccc2c(=O)n3c(nc2c1)CCCCC3	none
N#CCCn1cc(/C=N/N=C2\NC(=O)C(CC(=O)O)S2)c(-c2ccc(F)cc2)n1 (stereo not given)	none
CC(C)CN1CCC(=O)N([C@H](COc2ccccc2)c2ccccc2)CC1	none
O=C(COC(=O)c1ccccc1N1C(=O)C2C3CCC(C3)C2C1=O)c1ccccc1 (stereo not given)	none
CC1=C/C(=N\OS(=O)(=O)c2ccccc2)C(C)=CC1=O	MrgX1 allo act 15 (no result: RGS4 act, RGS4 inh)
CCOC(=O)N1CCN(C(=O)c2ccc(Cn3c(=S)[nH]c4ccc(Br)cc4c3=O)cc2)CC1	MrgX1 antag -5.6
CC1=N/C(=C\c2ccc([N+](=O)[O-])cc2)C(=O)N1c1ccc(Cl)cc1	none
COc1ccc(S(=O)(=O)Nc2ncccc2C)c2ccccc12	none
CCN(C(=O)COC(=O)CCC(=O)c1cccs1)c1c(N)n(Cc2ccccc2)c(=O)[nH]c1=O	none
COc1ccccc1CN1CC(C(=O)NCc2nccn2C)CCC1=O (stereo not given)	none
Cc1cc(SCC(=O)c2cccc([N+](=O)[O-])c2)nc(=O)[nH]1	none
COc1ccc2[nH]c3c(c2c1)CCN1C(=O)N([C@@H](C)C(=O)NCc2ccco2)C(=O)[C@]31C	none
Cc1ccc(C(=O)NC(=S)NNC(=O)COc2ccccc2C)cc1	RGS4 act -8.7
CC1=NOC(=O)/C1=C\c1ccc(-c2ccc(Br)cc2)o1	none (no result: MrgX1 allo act, MrgX1 agonist, MrgX1 antag)
COC(=O)c1cc(NC2c3ccccc3C(=O)N2Cc2ccco2)cc(C(=O)OC)c1 (stereo not given)	none (no result: RGS4 act, RGS4 inh)
C[C@H]1c2cccc(O)c2C(O)=C2C(=O)[C@]3(O)C(O)=C(C(N)=O)C(=O)[C@@H](N(C)C)C3[C@@H](O)C21 (stereo not given in full)	MrgX1 antag -6.8
Cc1cc(C)cc(N(C(=O)Cc2cccs2)C(C(=O)NC2CCCCC2)c2ccccn2)c1 (stereo not given)	none
O=C(Cc1cccs1)NNC(=S)NCc1ccco1	RGS4 act -8.2
COc1ccc(-c2nn(-c3ccccc3)cc2/C=N/N=C(N)N)cc1OC	MrgX1 agonist 44
c1ccc(Sc2ccccn2)cc1	none
CC1Nc2ncnc(N3CCc4ccccc4C3)c2N(Cc2ccc(Br)cc2)C1=O (stereo not given)	RGS4 act -8.96
O=C(O)CCC1c2cc3c4cc2OC2Oc5cc6c(cc51)C(CCC(=O)O)c1cc5c7cc1OC(O6)c1cc6cc(c1)Oc1cc(cc(C(=O)O)c1)Oc1cc8cc(c1)C(Oc1cc(c(cc1C5CCC(=O)O)C3CCC(=O)O)OC(O4)c1cc(cc(c1)Oc1cc(cc(C(=O)O)c1)O8)Oc1cc(cc(C(=O)O)c1)Oc1cc(cc2c1)Oc1cc(cc(C(=O)O)c1)O6)O7 (stereo not given)	MrgX1 agonist 29
COc1ccc(CNC(=O)C(c2ccco2)N(Cc2cccs2)C(=O)Cc2cccs2)cc1 (stereo not given)	none
CCOC(=O)CSc1nc2sc3c(c2c(=O)n1C1CCCCC1)CCN(C)C3	RGS4 act -10
CC(=O)N[C@H]1[C@H](OC2CCCCC2)O[C@H](COC(C)=O)[C@@H](OC(C)=O)[C@@H]1OC(C)=O	none
COc1ccccc1OCC(=O)NNc1c2ccccc2nc2ccccc12	none
OC(c1cc(-c2ccc(C(F)(F)F)cc2)nc(C(F)(F)F)c1)C1CCCCN1 (stereo not given)	RGS4 act -7.8, MrgX1 antag -5.4
Cc1onc(-c2ccccc2Cl)c1C(=O)N1CCc2ccccc2C1	RGS4 act -7.3
O=C(Cc1cccs1)NNC(=S)NC(=O)c1ccc(F)c(F)c1	MrgX1 agonist 61
CCCCCCCOC(=O)C[N+](C)(C)CCOC1CC2CCC1(C)C2(C)C (stereo not given)	RGS4 act -8.2 (no result: MrgX1 allo act, MrgX1 agonist, MrgX1 antag)

Source: PubChem
